# Measured values published in ChEMBL document CHEMBL3098119, “Exploring naphthyl-carbohydrazides as inhibitors of influenza A viruses” (Eur J Med Chem, 2014).
# Calls of active or inactive are those of the source. The calls are words filed in the database; no cut-off is given here.
# Experiments:
# Influenza A virus [1] = experiment: Antiviral activity against Influenza A virus (A/udorn/307/1972 H3N2) infected in MDCK cells assessed as inhibition of viral replication at 4 to 8 uM after 24 hrs by hemagglutination assay; type: functional, organism-based
# How it was run: (§1)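 MDCK cells infected with Ud virus at moi 0.001 PFU/cell. After 1 h adsorption, compound was added at 4 or 8 μM in medium containing 1% DMSO. Medium aliquots were taken at 24, 36 and 48 h and assayed for hemagglutinin (HA) titre. Infected cells without inhibitor served as the control.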
# Influenza A virus [2] = experiment: Antiviral activity against Influenza A virus (A/udorn/307/1972 H3N2) infected in MDCK cells assessed as reduction in viral RNA titer at 4 to 8 uM after 24 hrs by RT-qPCR analysis; type: functional, organism-based
# How it was run: (§2)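 Infection was the same: MDCK, Ud virus at moi 0.001 PFU/cell, 1 h adsorption, then compound at 4 or 8 μM in 1% DMSO medium. Supernatant was sampled at 24, 36 and 48 h. Neuraminidase-segment vRNA was reverse transcribed in duplicate (forward primer 1.25 μM, 12 h, 37 C), then amplified by probe qPCR in duplicate (primers 0.8 μM, probe 0.24 μM, 50 cycles). Results were normalized to the start of infection.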
# Influenza A virus [3] = experiment: Antiviral activity against Influenza A virus (A/udorn/307/1972 H3N2) infected in MDCK cells assessed as reduction in viral RNA titer at 4 to 8 uM after 24 to 48 hrs by RT-qPCR analysis relative to control; type: functional; how it was run: as §2
# MDCK = experiment: Cytotoxicity against MDCK cells infected with Influenza A virus (A/udorn/307/1972 H3N2) at 4 uM after 24 to 48 hrs by CellTiter-Glo cell viability assay; type: cell-based, Canis lupus familiaris; conditions: dog
# How it was run: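 CellTiter-Glo ATP luminescence was measured in MDCK cells infected with Ud virus at low multiplicity, with or without 4 μM compound. Cells were lysed at several times over the 48 h infection.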
# Influenza A virus [4] = experiment: Antiviral activity against Influenza A virus (A/udorn/307/1972 H3N2) infected in MDCK cells assessed as inhibition of viral replication at 4 to 8 uM after 24 to 48 hrs by hemagglutination assay; type: functional, organism-based; how it was run: as §1
# Influenza A virus [5] = experiment: Antiviral activity against Influenza A virus (A/udorn/307/1972 H3N2) infected in MDCK cells assessed as reduction in viral RNA titer up to 6.5 hrs by RT-qPCR analysis; type: functional, organism-based
# Influenza A virus [6] = experiment: Antiviral activity against Influenza A virus (A/udorn/307/1972 H3N2) infected in MDCK cells assessed as inhibition of viral replication at 8 uM after 24 to 48 hrs by hemagglutination assay; type: functional, organism-based; how it was run: as §1
# Influenza A virus [7] = experiment: Antiviral activity against Influenza A virus (A/udorn/307/1972 H3N2) infected in MDCK cells assessed as reduction in viral RNA titer at 8 uM after 24 to 48 hrs by RT-qPCR analysis; type: functional, organism-based; how it was run: as §2
# Influenza A virus [8] = experiment: Antiviral activity against Influenza A virus (A/udorn/307/1972 H3N2) infected in MDCK cells assessed as inhibition of viral replication at 4 uM after 36 to 48 hrs by hemagglutination assay; type: functional, organism-based; how it was run: as §1
# Influenza A virus [9] = experiment: Antiviral activity against Influenza A virus (A/udorn/307/1972 H3N2) infected in MDCK cells assessed as reduction in viral RNA titer at 4 uM after 36 to 48 hrs by RT-qPCR analysis; type: functional, organism-based; how it was run: as §2
# Influenza A virus [10] = experiment: Antiviral activity against Influenza A virus (A/udorn/307/1972 H3N2) infected in MDCK cells assessed as reduction in viral RNA titer at 4 uM after 48 hrs by RT-qPCR analysis; type: functional, organism-based; how it was run: as §2
# Influenza A virus [11] = experiment: Antiviral activity against Influenza A virus (A/udorn/307/1972 H3N2) infected in MDCK cells assessed as inhibition of viral replication at 4 uM after 48 hrs by hemagglutination assay; type: functional, organism-based; how it was run: as §1
# Influenza A virus [12] = experiment: Antiviral activity against Influenza A virus (A/udorn/307/1972 H3N2) infected in MDCK cells assessed as reduction in viral RNA titer at 4 uM after 36 hrs by RT-qPCR analysis; type: functional, organism-based; how it was run: as §2
# Influenza A virus [13] = experiment: Antiviral activity against Influenza A virus (A/udorn/307/1972 H3N2) infected in MDCK cells assessed as inhibition of viral replication at 4 uM after 36 hrs by hemagglutination assay; type: functional, organism-based; how it was run: as §1
Structure (SMILES),inhibition (Influenza A virus [6]),inhibition (Influenza A virus [7]),inhibition (Influenza A virus [8]),inhibition (Influenza A virus [9]),also measured
CC(C)/C(=N\NC(=O)c1cc2ccccc2cc1O)c1ccc2c(c1)CCCC2,–,–,–,–,inhibition (Influenza A virus [1]): Active; inhibition (Influenza A virus [2]): Active
O=C(N/N=C(\c1ccccc1)c1ccc2c(c1)CCCC2)c1cc2ccccc2cc1O,–,–,–,–,fold change (FC) (Influenza A virus [3]): 1000; Activity (MDCK): Non-toxic; inhibition (Influenza A virus [4]): Active; inhibition (Influenza A virus [5]): Active
CN(C)CCC/C(=N\NC(=O)c1cc2ccccc2cc1O)c1ccc2c(c1)CCCC2,Active,Active,inactive,inactive,–
CC/C(=N\NC(=O)c1cc2ccccc2cc1O)c1ccc2c(c1)CCCC2,Active,Active,–,–,inhibition (Influenza A virus [1]): Active; inhibition (Influenza A virus [2]): Active
CCC/C(=N\NC(=O)c1cc2ccccc2cc1O)c1ccc2c(c1)CCCC2,Active,Active,–,–,inhibition (Influenza A virus [10]): inactive; inhibition (Influenza A virus [11]): inactive
O=C(N/N=C(/c1ccc2c(c1)CCCC2)C1CCCCC1)c1cc2ccccc2cc1O,Active,–,Active,Active,inhibition (Influenza A virus [12]): Active; inhibition (Influenza A virus [13]): Active
O=C(N/N=C(\CCCCl)c1ccc2c(c1)CCCC2)c1cc2ccccc2cc1O,Active,Active,inactive,inactive,–
O=C(N/N=C(/c1ccc2c(c1)CCCC2)C1CC1)c1cc2ccccc2cc1O,Active,Active,–,–,–
O=C(N/N=C(/c1ccc2c(c1)CCCC2)C1CCCC1)c1cc2ccccc2cc1O,Active,Active,Active,Active,–
